Reference: ChEMBL document CHEMBL4402562, “Discovery of Novel Peptidomimetic Boronate ClpP Inhibitors with Noncanonical Enzyme Mechanism as Potent Virulence Blockers in Vitro and in Vivo” (J Med Chem, 2020)
Calls of active or inactive are those of the source. No cut-off for these calls is given here.

Key:
[1] = molecular target: T1, ATP-dependent Clp protease proteolytic subunit (Staphylococcus aureus (strain NCTC 8325)) (UniProt Q2G036); test: Induction of thermal stabilization of ClpP in methicillin-resistant Staphylococcus aureus ATCC 33591 assessed as protein stability up to 83 degC pre-incubated for 2 hrs by CETSA method
T1 sequence (whole entry): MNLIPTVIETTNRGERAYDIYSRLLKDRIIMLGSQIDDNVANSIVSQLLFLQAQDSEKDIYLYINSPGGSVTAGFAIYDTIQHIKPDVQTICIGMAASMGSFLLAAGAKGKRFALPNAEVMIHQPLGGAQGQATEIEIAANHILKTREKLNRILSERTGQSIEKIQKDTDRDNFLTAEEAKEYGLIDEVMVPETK
How it was run: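 MRSA grown at 37 °C in TSB with DMSO or 100 µM compound 2 h; cells in TE buffer (~4×10⁹ CFU/mL), lysostaphin 37 °C 30 min; supernatant heated 5 min at set temperatures, 3 min RT, ice, spun 20,000 g 20 min; soluble ClpP by western blot with polyclonal anti-ClpP.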

Staphylococcus aureus [2] = test: (§1) Antivirulence activity against methicillin-resistant Staphylococcus aureus ATCC 33591 infected in BALB/c mouse model of skin abscess assessed as reduction in spleen histopathological changes at 1.5 to 3 mg/kg injected into shaved area of skin once daily for 4 days measured after 12 hrs post last dose by hematoxylin and eosin staining based optical microscopy; format: functional, organism-based
How it was run: (§2)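 Same MRSA ATCC 33591 skin-abscess model in female BALB/c mice (n=5/group), 40 µL compound at 1.5 or 3 mg/kg injected into the infected shaved skin once daily for 4 days. On day 4 infected skin and heart, liver, spleen, lung, kidney fixed in 4% paraformaldehyde, embedded, sectioned, H&E stained and examined by microscopy; PBS-treated uninfected and vehicle controls.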

[3] = Toxicity in BALB/c mouse model of skin abscess infected with methicillin-resistant Staphylococcus aureus ATCC 33591 assessed as effect on alanine transaminase levels at 1.5 to 3 mg/kg injected into shaved area of skin once daily for 4 days; format: organism-based; conditions: in vivo, other, 96 h
How it was run: (§3)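 Infected BALB/c mice (n=5/group) dosed 1.5 or 3 mg/kg into the infected skin once daily for 4 days; blood collected on day 4 and day 14, centrifuged 3,500 rpm 15 min, serum biochemistry analysed.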

Staphylococcus aureus [4] = test: Inhibition of virulence-related genes expression in methicillin-resistant Staphylococcus aureus ATCC 33591 assessed as reduction in agrB expression at 16 uM by qPCR analysis relative to control; format: functional
How it was run: (§4)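 Total RNA from 2×10⁸ CFU treated MRSA by liquid-nitrogen freeze-thaw and TRIzol; qPCR relative to gyrB endogenous control; three experiments, triplicate wells.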

[5] = molecular target: T1, ATP-dependent Clp protease proteolytic subunit (Staphylococcus aureus (strain NCTC 8325)); test: Potency index, ratio of IC50 for BTZ to IC50 for test compound for inhibition of ClpP in methicillin-resistant Staphylococcus aureus ATCC 33591 assessed as reduction in bacteria-induced hemolysis of sheep erythrocytes by measuring hemoglobin release incubated for 15 mins
[6] = molecular target: 20S proteasome (Homo sapiens) (UniProt P49721+P20618+P28074+P28062+P28065+P28072+P25786+P25787+P25788+P25789+P28066+P60900+O14818+Q8TAA3+P40306+A5LHX3+P49720+P28070+Q99436); test: Inhibition of 20S proteasome (unknown origin) pre-incubated before Suc-LLVY-AM addition and measured after 1 hr by fluorescence based assay; format: protein-complex assay
Staphylococcus aureus [7] = test: as §1, with “interstitium thickening” for “spleen histopathological changes”; format: functional, organism-based; how it was run: as §2
[8] = Toxicity in BALB/c mouse model of skin abscess infected with methicillin-resistant Staphylococcus aureus ATCC 33591 assessed as effect on albumin levels at 1.5 to 3 mg/kg injected into shaved area of skin once daily for 4 days; format: organism-based; conditions: in vivo, other, 96 h; how it was run: as §3
[9] = Inhibition of AlgW (unknown origin) up to 100 uM pre-incubated for 10 mins before Abz-T-V-A-W-pNA addition and measured after 1 hr by fluorescence based assay
[10] = Toxicity in BALB/c mouse model of skin abscess infected with methicillin-resistant Staphylococcus aureus ATCC 33591 assessed as increase in AST levels at 1.5 to 3 mg/kg injected into shaved area of skin once daily for 4 days measured on day 14; format: organism-based; conditions: in vivo, other, 96 h; how it was run: as §3
[11] = Cytotoxicity in human HeLa cells assessed as reduction in cell viability incubated for 24 hrs by MTT assay; format: cell-based
How it was run: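 MTT assay. HeLa (3×10^3 cells) or HepG2 (4×10^3 cells) seeded in DMEM and grown 24 h, then given compound for a further 24 h. Absorbance read at 570 nm against DMSO wells. GI50 from dose-response fit; three experiments, triplicate wells.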

Staphylococcus aureus [12] = test: Inhibition of virulence-related genes expression in methicillin-resistant Staphylococcus aureus ATCC 33591 assessed as reduction in psm expression at 4 to 16 uM by qPCR analysis relative to control; format: functional, organism-based; how it was run: as §4
[13] = molecular target: Coagulation factor X (Homo sapiens) (UniProt P00742); test: Inhibition of human F10a up to 100 uM pre-incubated for 10 mins before Pefachrome Fxa addition and measured after […] based assay
Coagulation factor X (Homo sapiens), sequence (P00742 41-179 limits assumed): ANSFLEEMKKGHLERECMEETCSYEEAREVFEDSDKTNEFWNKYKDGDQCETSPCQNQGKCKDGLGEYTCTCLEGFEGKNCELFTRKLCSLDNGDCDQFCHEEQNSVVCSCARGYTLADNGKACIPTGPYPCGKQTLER
Coagulation factor X (Homo sapiens), sequence (P00742 235-488 limits assumed): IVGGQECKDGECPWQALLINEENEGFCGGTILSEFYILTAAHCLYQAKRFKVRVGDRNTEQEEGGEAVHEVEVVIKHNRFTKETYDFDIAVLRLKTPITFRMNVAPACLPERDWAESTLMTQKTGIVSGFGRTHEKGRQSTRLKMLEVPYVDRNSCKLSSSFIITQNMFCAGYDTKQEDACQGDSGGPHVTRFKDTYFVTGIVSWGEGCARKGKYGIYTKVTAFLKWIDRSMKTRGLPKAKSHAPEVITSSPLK

[14] = Toxicity in BALB/c mouse model of skin abscess infected with methicillin-resistant Staphylococcus aureus ATCC 33591 assessed as effect on creatinine levels at 1.5 to 3 mg/kg injected into shaved area of skin once daily for 4 days; format: organism-based; conditions: in vivo, other, 96 h; how it was run: as §3
[15] = Toxicity in BALB/c mouse model of skin abscess infected with methicillin-resistant Staphylococcus aureus ATCC 33591 assessed as effect on body weight at 1.5 to 3 mg/kg injected into shaved area of skin once daily for 4 days measured every day; format: organism-based; conditions: in vivo, other, 96 h
How it was run: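 Female BALB/c mice, 6-8 weeks, n=5 per group, backs shaved and depilated 1 day before; 50 µL subcutaneous 1.7 × 10⁹ CFU/mL MRSA ATCC 33591. From 6 h post-infection, 40 µL vehicle, vancomycin 3 mg/kg, or compound 1.5 or 3 mg/kg injected at infection site once daily for 4 days; weight recorded daily. Skin homogenised in saline 12 h after last dose, plated on LB agar 37 °C ≥16 h; log10 CFU/abscess; t-test.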

[16] = Toxicity in BALB/c mouse model of skin abscess infected with methicillin-resistant Staphylococcus aureus ATCC 33591 assessed as effect on blood urea nitrogen levels at 1.5 to 3 mg/kg injected into shaved area of skin once daily for 4 days; format: organism-based; conditions: in vivo, other, 96 h; how it was run: as §3
[17] = Inhibition of Staphylococcus aureus ClpXP expressed in Escherichia coli […] using FITC-casein substrate in presence of ATP-regenerating system incubated for 50 mins by fluorescence based assay
How it was run: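 3.6 μM SaClpP with 3 μM SaClpX in 25 mM Hepes pH 7.5, 20 mM MgCl2, 30 mM KCl, 0.03% Tween 20, 10% glycerol, 2 mM DTT. ATP regeneration: 4 mM ATP, 20 U/mL creatine kinase, 16 mM creatine phosphate. FITC-casein 0.048 mg/mL, 494/521 nm for 50 min; slope 300–1200 s vs DMSO. Thrice, triplicate wells.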

Staphylococcus aureus [18] = test: Inhibition of virulence-related genes expression in methicillin-resistant Staphylococcus aureus ATCC 33591 assessed as reduction in lukS expression at 4 to 16 uM by qPCR analysis relative to control; format: functional, organism-based; how it was run: as §4

Compound: CC(C)C[C@H](NC(=O)[C@H](Cc1c[nH]c2ccccc12)NC(=O)c1cc(Cl)ccc1Cl)B(O)O
- Activity [1]: Active
- Activity (Staphylococcus aureus [2]): Active
- Activity [3]: Non-Toxic
- fold change (FC) (Staphylococcus aureus [4]): 2
- Ratio IC50 [5]: 30
- inhibition [6]: Active
- Activity (Staphylococcus aureus [7]): Active
- Activity [8]: Non-Toxic
- inhibition [9]: inactive
- Activity [10]: Non-Toxic
- GI50 at 24 h [11]: 108 µM
- inhibition (Staphylococcus aureus [12]): Active
- inhibition [13]: inactive
- Activity [14]: Non-Toxic
- Activity [15]: Non-Toxic
- Activity [16]: Non-Toxic
- IC50 [17]: 69.6 µM
- inhibition (Staphylococcus aureus [18]): Active
